Results reported in ChEMBL document CHEMBL3580554, “Design, synthesis, and anticonvulsant activity of new hybrid compounds derived from 2-(2,5-dioxopyrrolidin-1-yl)propanamides and 2-(2,5-dioxopyrrolidin-1-yl)butanamides” (J Med Chem, 2015).
Calls of active or inactive are those of the source. No cut-off for these calls is given here.

Key:
[1] = tested on: Mus musculus; assay: Anticonvulsant activity in Swiss mouse assessed as protection against seizures at 100 mg/kg, ip dosed 1 hr before pentylenetetrazole challenge by subcutaneous pentylenetetrazole seizure test; assay type: functional
How it was run: (§1)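 Mice were dosed i.p. at a fixed 300 or 100 mg/kg (6 Hz: 100 mg/kg only). Protection was then scored against MES, sc PTZ or 6 Hz seizures at pretreatment times of 0.25, 0.5, 1 and 2 h. Groups were four mice, scored as number protected / number tested. This also gives the time course and time of peak effect.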

[2] = tested on: Mus musculus; assay: Anticonvulsant activity in Swiss mouse assessed as protection against seizures at 300 mg/kg, ip dosed 2 hrs before initiation of maximal electroconvulsions by maximal electroshock test; assay type: functional; how it was run: as §1
[3] = tested on: Mus musculus; assay: Anticonvulsant activity in Swiss mouse assessed as protection against seizures at 300 mg/kg, ip dosed 0.5 hrs before pentylenetetrazole challenge by subcutaneous pentylenetetrazole seizure test; assay type: functional; how it was run: as §1
[4] = tested on: Mus musculus; assay: Protective index, ratio of neurotoxic TD50 in Swiss mouse by Chimney test to anticonvulsant ED50 in Swiss mouse measured at 0.5 hrs of time to peak effect by subcutaneous pentylenetetrazole seizure test; assay type: functional
How it was run: (§2)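 Protective index was calculated as TD50 (chimney test, mouse, i.p.) divided by ED50 from the matching MES, sc PTZ or 6 Hz test, both taken at the time of peak effect.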

[5] = tested on: Mus musculus; assay: Anticonvulsant activity in ip dosed Swiss mouse assessed as protection against seizures measured at 0.5 hrs of time to peak effect by maximal electroshock test; assay type: functional
How it was run: (§3)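 Median effective doses (ED50, mg/kg) were determined i.p. in mice at the time of peak effect in the MES, sc PTZ or 6 Hz tests. Only compounds giving at least 50% protection at 100 mg/kg in that test were taken forward.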

[6] = tested on: Mus musculus; assay: Anticonvulsant activity in Swiss mouse assessed as protection against seizures at 100 mg/kg, ip dosed 0.5 hrs before initiation of maximal electroconvulsions by maximal electroshock test; assay type: functional; how it was run: as §1
[7] = tested on: Mus musculus; assay: Anticonvulsant activity in Swiss mouse assessed as protection against seizures at 100 mg/kg, ip dosed 0.25 hrs before initiation of maximal electroconvulsions by maximal electroshock test; assay type: functional; how it was run: as §1
[8] = tested on: Mus musculus; assay: Anticonvulsant activity in Swiss mouse assessed as protection against seizures at 300 mg/kg, ip dosed 1 hr before pentylenetetrazole challenge by subcutaneous pentylenetetrazole seizure test; assay type: functional; how it was run: as §1
[9] = tested on: Mus musculus; assay: Anticonvulsant activity in Swiss mouse assessed as protection against seizures at 300 mg/kg, ip dosed 0.25 hrs before pentylenetetrazole challenge by subcutaneous pentylenetetrazole seizure test; assay type: functional; how it was run: as §1
[10] = tested on: Mus musculus; assay: Anticonvulsant activity in Swiss mouse assessed as protection against seizures at 300 mg/kg, ip dosed 1 hr before initiation of maximal electroconvulsions by maximal electroshock test; assay type: functional; how it was run: as §1
[11] = species on record: Rattus norvegicus; assay: Inhibition of [3H]BTX binding to sodium channel site 2 in rat cerebral cortex synaptosomes at 1 uM incubated for 60 mins by scintillation counting based radioligand displacement assay; assay type: subcellular
How it was run: (§4)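 Synaptoneurosomal preparations from rat cerebral cortex were used. The read-out was inhibition of specific [3H]BTX binding to the voltage-sensitive sodium channel (site 2), expressed as % inhibition of control specific binding. Compounds were tested at 1, 10, 100 and 500 μM. Inhibition above 50% was taken as significant.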

[12] = tested on: Mus musculus; assay: Anticonvulsant activity in Swiss mouse assessed as protection against seizures at 100 mg/kg, ip dosed 2 hrs before pentylenetetrazole challenge by subcutaneous pentylenetetrazole seizure test; assay type: functional; how it was run: as §1
[13] = tested on: Mus musculus; assay: Anticonvulsant activity in Swiss mouse model of 6 Hz psychomotor seizure mode assessed as protection against seizures at 100 mg/kg, ip dosed 1 hr before 6 Hz electrical stimulation by 6 Hz test; assay type: functional; how it was run: as §1
[14] = species on record: Mus musculus; assay: Protective index, ratio of neurotoxic TD50 in Swiss mouse by Chimney test to anticonvulsant ED50 in Swiss mouse measured at 0.25 hrs of time to peak effect by maximal electroshock test; how it was run: as §2
[15] = tested on: Mus musculus; assay: Anticonvulsant activity in ip dosed Swiss mouse assessed as protection against seizures measured at 0.5 hrs of time to peak effect by 6 Hz test by 6 Hz psychomotor seizure test; assay type: functional; how it was run: as §3
[16] = tested on: Mus musculus; assay: Anticonvulsant activity in Swiss mouse assessed as protection against seizures at 100 mg/kg, ip dosed 2 hrs before initiation of maximal electroconvulsions by maximal electroshock test; assay type: functional; how it was run: as §1
[17] = tested on: Mus musculus; assay: Anticonvulsant activity in Swiss mouse model of 6 Hz psychomotor seizure mode assessed as protection against seizures at 100 mg/kg, ip dosed 0.5 hrs before 6 Hz electrical stimulation by 6 Hz test; assay type: functional; how it was run: as §1
[18] = tested on: Mus musculus; assay: Anticonvulsant activity in Swiss mouse assessed as protection against seizures at 300 mg/kg, ip dosed 2 hrs before pentylenetetrazole challenge by subcutaneous pentylenetetrazole seizure test; assay type: functional; how it was run: as §1
[19] = species on record: Mus musculus; assay: Protective index, ratio of neurotoxic TD50 in Swiss mouse by Chimney test to anticonvulsant ED50 in Swiss mouse measured at 0.25 hrs of time to peak effect by 6 Hz test by 6 Hz psychomotor seizure test; assay type: functional; how it was run: as §2
[20] = tested on: Mus musculus; assay: Protective index, ratio of neurotoxic TD50 in Swiss mouse by Chimney test to anticonvulsant ED50 in Swiss mouse measured at 0.25 hrs of time to peak effect by subcutaneous pentylenetetrazole seizure test; assay type: functional; how it was run: as §2
[21] = species on record: Rattus norvegicus; assay: Inhibition of [3H]BTX binding to sodium channel site 2 in rat cerebral cortex synaptosomes at 500 uM incubated for 60 mins by scintillation counting based radioligand displacement assay; assay type: subcellular; how it was run: as §4
[22] = tested on: Mus musculus; assay: Anticonvulsant activity in ip dosed Swiss mouse assessed as protection against seizures measured at 0.5 hrs of time to peak effect by subcutaneous pentylenetetrazole seizure test; assay type: functional; how it was run: as §3
[23] = tested on: Mus musculus; assay: Anticonvulsant activity in Swiss mouse assessed as protection against seizures at 300 mg/kg, ip dosed 0.5 hrs before initiation of maximal electroconvulsions by maximal electroshock test; assay type: functional; how it was run: as §1
[24] = tested on: Mus musculus; assay: Anticonvulsant activity in Swiss mouse assessed as protection against seizures at 100 mg/kg, ip dosed 1 hr before initiation of maximal electroconvulsions by maximal electroshock test; assay type: functional; how it was run: as §1
[25] = tested on: Mus musculus; assay: Anticonvulsant activity in Swiss mouse model of 6 Hz psychomotor seizure mode assessed as protection against seizures at 100 mg/kg, ip dosed 0.25 hrs before 6 Hz electrical stimulation by 6 Hz test; assay type: functional; how it was run: as §1
[26] = tested on: Mus musculus; assay: Anticonvulsant activity in Swiss mouse assessed as protection against seizures at 100 mg/kg, ip dosed 0.25 hrs before pentylenetetrazole challenge by subcutaneous pentylenetetrazole seizure test; assay type: functional; how it was run: as §1
[27] = species on record: Mus musculus; assay: Protective index, ratio of neurotoxic TD50 in Swiss mouse by Chimney test to anticonvulsant ED50 in Swiss mouse measured at 0.5 hrs of time to peak effect by maximal electroshock test; how it was run: as §2
[28] = tested on: Mus musculus; assay: Anticonvulsant activity in Swiss mouse assessed as protection against seizures at 100 mg/kg, ip dosed 0.5 hrs before pentylenetetrazole challenge by subcutaneous pentylenetetrazole seizure test; assay type: functional; how it was run: as §1
[29] = tested on: Mus musculus; assay: Anticonvulsant activity in ip dosed Swiss mouse assessed as protection against seizures measured at 0.25 hrs of time to peak effect by subcutaneous pentylenetetrazole seizure test; assay type: functional; how it was run: as §3
[30] = tested on: Mus musculus; assay: Anticonvulsant activity in ip dosed Swiss mouse assessed as protection against seizures measured at 0.25 hrs of time to peak effect by 6 Hz test by 6 Hz psychomotor seizure test; assay type: functional; how it was run: as §3
[31] = Toxicity in ip dosed Swiss mouse assessed as induction of motor performance impairment measured within 60 seconds measured at 0.25 hrs of time to peak effect by Chimney test; assay type: organism-based; conditions: in vivo
How it was run: (§5)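 Neurotoxicity was measured i.p. in mice by the chimney test for motor impairment. It was given as the median neurotoxic dose (TD50, mg/kg) at the time of peak effect.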

[32] = tested on: Mus musculus; assay: Anticonvulsant activity in Swiss mouse model of 6 Hz psychomotor seizure mode assessed as protection against seizures at 100 mg/kg, ip dosed 2 hrs before 6 Hz electrical stimulation by 6 Hz test; assay type: functional; how it was run: as §1
[33] = species on record: Mus musculus; assay: Protective index, ratio of neurotoxic TD50 in Swiss mouse by Chimney test to anticonvulsant ED50 in Swiss mouse measured at 0.5 hrs of time to peak effect by 6 Hz test by 6 Hz psychomotor seizure test; assay type: functional; how it was run: as §2
[34] = Toxicity in ip dosed Swiss mouse assessed as induction of motor performance impairment measured within 60 seconds measured at 0.5 hrs of time to peak effect by Chimney test; assay type: organism-based; conditions: in vivo; how it was run: as §5
[35] = tested on: Mus musculus; assay: Anticonvulsant activity in Swiss mouse assessed as protection against seizures at 300 mg/kg, ip dosed 0.25 hrs before initiation of maximal electroconvulsions by maximal electroshock test; assay type: functional; how it was run: as §1
[36] = species on record: Rattus norvegicus; assay: Inhibition of [3H]BTX binding to sodium channel site 2 in rat cerebral cortex synaptosomes at 10 uM incubated for 60 mins by scintillation counting based radioligand displacement assay; assay type: subcellular; how it was run: as §4
[37] = species on record: Rattus norvegicus; assay: Inhibition of [3H]BTX binding to sodium channel site 2 in rat cerebral cortex synaptosomes at 100 uM incubated for 60 mins by scintillation counting based radioligand displacement assay; assay type: subcellular; how it was run: as §4
[38] = tested on: Mus musculus; assay: Anticonvulsant activity in ip dosed Swiss mouse assessed as protection against seizures measured at 0.25 hrs of time to peak effect by maximal electroshock test; assay type: functional; how it was run: as §3
[39] = species on record: Rattus norvegicus; assay: Inhibition of [125I]omega-conotoxin GVIA binding to N-type calcium channel in rat cerebral cortex synaptosomes at 200 uM incubated for 30 mins by scintillation counting based radioligand displacement assay; assay type: subcellular
[40] = species on record: Rattus norvegicus; assay: Inhibition of [125I]omega-conotoxin GVIA binding to N-type calcium channel in rat cerebral cortex synaptosomes at 100 uM incubated for 30 mins by scintillation counting based radioligand displacement assay; assay type: subcellular

SMILES	Activity [1] [%]	Activity [2] [%]	Activity [3] [%]	ED50 [5] [mg/kg]	Activity [6] [%]	Activity [7] [%]	Activity [8] [%]	Activity [9] [%]	Activity [10] [%]	inhibition [11] [%]	Activity [12] [%]	Activity [13] [%]	Ratio TD50/ED50 [14]	ED50 [15] [mg/kg]	Activity [16] [%]	Activity [17] [%]	Activity [18] [%]	Ratio TD50/ED50 [19]	inhibition [21] [%]	ED50 [22] [mg/kg]	also measured
CCC(C(=O)N1CCN(c2cccc(C(F)(F)F)c2)CC1)N1C(=O)CCC1=O (racemic)	25	50	75	91.7	50	75	75	100	100	8.4	25	75	3.38	42.3	0	100	75	10	69.5	78.6	Ratio TD50/ED50 [4]: 2.19; Ratio TD50/ED50 [20]: 2.39; Activity [23]: 50%; Activity [24]: 0%; Activity [25]: 100%; Activity [26]: 50%; Ratio TD50/ED50 [27]: 1.88; Activity [28]: 75%; ED50 [29]: 83.2 mg/kg; ED50 [30]: 19.9 mg/kg; TD50 at 0.25 h [31]: 199 mg/kg; Activity [32]: 50%; Ratio TD50/ED50 [33]: 4.08; TD50 at 0.5 h [34]: 173 mg/kg; Activity [35]: 75%; inhibition [36]: 9.5%; inhibition [37]: 8.8%; ED50 [38]: 58.9 mg/kg
COCC(C(=O)N1CCN(c2cccc(C(F)(F)F)c2)CC1)N1C(=O)CCC1=O (racemic)	50	100	100	85.1	75	100	75	100	100	5.7	50	75	3.49	> 120	0	100	75	3.52	77.6	> 120	inhibition [39]: 3.2%; Activity [23]: 50%; Activity [24]: 50%; Activity [25]: 100%; Activity [26]: 50%; Ratio TD50/ED50 [27]: 2.32; Activity [28]: 50%; ED50 [29]: > 120 mg/kg; ED50 [30]: 57.6 mg/kg; TD50 at 0.25 h [31]: 203 mg/kg; Activity [32]: 25%; Ratio TD50/ED50 [33]: 2.64; TD50 at 0.5 h [34]: 197 mg/kg; Activity [35]: 25%; inhibition [36]: 14.6%; inhibition [40]: inactive; inhibition [37]: 38.7%; ED50 [38]: 58.1 mg/kg
